Measurements: ChEMBL document CHEMBL1275282, “Synthesis, characterization, oxidative degradation, antibacterial activity and acetylcholinesterase/butyrylcholinesterase inhibitory effects of some new phosphorus(V) hydrazides” (Eur J Med Chem, 2010)

B1: Cholinesterase (Homo sapiens), P06276 (protein)
chain: MHSKVTIICIRFLFWFLLLCMLIGKSHTEDDIIIATKNGKVRGMNLTVFGGTVTAFLGIPYAQPPLGRLRFKKPQSLTKWSDIWNATKYANSCCQNIDQSFPGFHGSEMWNPNTDLSEDCLYLNVWIPAPKPKNATVLIWIYGGGFQTGTSSLHVYDGKFLARVERVIVVSMNYRVGALGFLALPGNPEAPGNMGLFDQQLALQWVQKNIAAFGGNPKSVTLFGESAGAASVSLHLLSPGSHSLFTRAILQSGSFNAPWAVTSLYEARNRTLNLAKLTGCSRENETEIIKCLRNKDPQEILLNEAFVVPYGTPLSVNFGPTVDGDFLTDMPDILLELGQFKKTQILVGVNKDEGTAFLVYGAPGFSKDNNSIITRKEFQEGLKIFFPGVSEFGKESILFHYTDWVDDQRPENYREALGDVVGDYNFICPALEFTKKFSEWGNNAFFYYFEHRSSKLPWPEWMGVMHGYEIEFVFGLPLERRDNYTKAEEILSRSIVKRWANFAKYGNPNETQNNSTSWPVFKSTEQKYLTLNTESTRIMTKLRAQQCRFWTSFFPKVLEMTGNIDEAEWEWKAGFHRWNNYMMDWKNQFNDYTSKKESCVGL
B2: Acetylcholinesterase (Homo sapiens), P22303 (protein)
chain: MRPPQCLLHTPSLASPLLLLLLWLLGGGVGAEGREDAELLVTVRGGRLRGIRLKTPGGPVSAFLGIPFAEPPMGPRRFLPPEPKQPWSGVVDATTFQSVCYQYVDTLYPGFEGTEMWNPNRELSEDCLYLNVWTPYPRPTSPTPVLVWIYGGGFYSGASSLDVYDGRFLVQAERTVLVSMNYRVGAFGFLALPGSREAPGNVGLLDQRLALQWVQENVAAFGGDPTSVTLFGESAGAASVGMHLLSPPSRGLFHRAVLQSGAPNGPWATVGMGEARRRATQLAHLVGCPPGGTGGNDTELVACLRTRPAQVLVNHEWHVLPQESVFRFSFVPVVDGDFLSDTPEALINAGDFHGLQVLVGVVKDEGSYFLVYGAPGFSKDNESLISRAEFLAGVRVGVPQVSDLAAEAVVLHYTDWLHPEDPARLREALSDVVGDHNVVCPVAQLAGRLAAQGARVYAYVFEHRASTLSWPLWMGVPHGYEIEFIFGIPLDPSRNYTAEEKIFAQRLMRYWANFARTGDPNEPRDPKAPQWPPYTAGAQQYVSLDLRPLEVRRGLRAQACAFWNRFLPKLLSATDTLDEAERQWKAEFHRWSSYMVHWKNQFDHYSKQDRCSDL

Legend:
[1] = compound: O=P(NN1CCOCC1)(NN1CCOCC1)c1ccccc1; assay: (§1) Inhibition of human BChE by double reciprocal Lineweaver-Burke plot assay
In short: (§2)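 Kinetics used the same Ellman read-out, with substrate varied: acetylthiocholine for AChE, butyrylthiocholine for BChE. Rates were taken as OD min-1 with and without inhibitor. Km and Vmax were derived from double-reciprocal Lineweaver-Burk plots of 1/V against 1/[S].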

[2] = compound: O=P(NN1CCOCC1)(NN1CCOCC1)Oc1ccccc1; assay: as §1; in short: as §2
[3] = compound: O=P(O)(NN1CCCCC1)Oc1ccccc1; assay: as §1; in short: as §2
[4] = compound: O=C(NP(=O)(NN1CCCCC1)NN1CCCCC1)c1ccccc1; assay: as §1; in short: as §2
[5] = compound: O=C(NP(=O)(NN1CCOCC1)NN1CCOCC1)c1ccccc1; assay: as §1; in short: as §2
[6] = compound: O=P(NN1CCOCC1)(NN1CCOCC1)Oc1ccccc1; assay: (§3) Inhibition of human AChE by double reciprocal Lineweaver-Burke plot assay; in short: as §2
[7] = compound: O=P(O)(NN1CCCCC1)Oc1ccccc1; assay: as §3; in short: as §2
[8] = compound: O=C(NP(=O)(NN1CCCCC1)NN1CCCCC1)c1ccccc1; assay: as §3; in short: as §2
[9] = compound: O=C(NP(=O)(NN1CCOCC1)NN1CCOCC1)c1ccccc1; assay: as §3; in short: as §2

Protein | Km [1] [µM] | Vmax [1] [mM/min] | Km [2] [µM] | Vmax [2] [mM/min] | Km [3] [µM] | Vmax [3] [mM/min] | Km [4] [µM] | Vmax [4] [mM/min] | Km [5] [µM] | Vmax [5] [mM/min] | Km [6] [µM] | Vmax [6] [mM/min] | Km [7] [µM] | Vmax [7] [mM/min] | Km [8] [µM] | Vmax [8] [mM/min] | Km [9] [µM] | Vmax [9] [mM/min]
B1 | 67 | 71.4 | 85 | 66.4 | 67 | 27.8 | 75 | 55.6 | 50 | 23.5 | – | – | – | – | – | – | – | –
B2 | – | – | – | – | – | – | – | – | – | – | 47 | 37 | 51 | 11.1 | 45 | 40 | 49 | 55.5
